From ChEMBL document CHEMBL1125416, “Synthesis and antiulcer activity of novel 5-(2-ethenyl substituted)-3(2H)-furanones” (1992) come the findings set out here.

Experiment [1] concerns Rattus norvegicus. The experiment is described as follows: Inhibitory activity against ethanol-induced lesions, which was administered after 1 hr of oral dosing in pylorus-ligated rat model. The format is functional.
For experiment [2], the system named is Rattus norvegicus. The experiment is described as follows: Compound was evaluated for the duration of cytoprotective effect, in Ethanol-Necrosis model, that causes inhibition of ulceration. Absolute ethanol was administered at 6 hr after dosing. The class given is functional. The method in brief:
(§1)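 Male Sprague-Dawley rats (180–210 g), fasted 18–24 h with water available, dosed orally with drug or vehicle 4, 6 or 8 h before absolute ethanol (1 mL per rat po). Rats killed 1 h after ethanol, stomachs kept moist with saline and scored blind by ulcer size (mm²) and number per size class. Percent inhibition is taken against the vehicle group mean score.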

Experiment [3] is filed under the species Rattus norvegicus. The experiment is described as follows: Effective dose that inhibits formation of induced gastric lesions. The class given is functional. To be noted: Stomach. The method in brief: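 Male Sprague-Dawley rats (180–210 g), fasted 18–24 h with water allowed, dosed orally 1 h before absolute ethanol (1 mL/rat po) and killed 1 h later. Lesions scored blind by size (mm²) and number, expressed as % inhibition versus vehicle mean. Groups of ≥10 rats; Dunnett's test (p < 0.01).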

In experiment [4] the test system is Rattus norvegicus. The experiment is described as follows: Inhibition against ethanol-induced lesions which was administered after 1 hr at a oral dosing of 25 mg/kg in pylorus-ligated rat model. The format is functional.
Experiment [5] deals with Rattus norvegicus. The experiment is described as follows: Inhibition against ethanol-induced lesions which was administered after 1 hr at a oral dosing of 10 mg/kg in pylorus-ligated rat model. The class given is functional.
The species entered for experiment [6] is Rattus norvegicus. The experiment is described as follows: Inhibitory activity In acidified aspirin model. The format is functional. The gist of the method: (§2)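 Male Sprague-Dawley rats (120–180 g), fasted 18–24 h with water ad libitum. Compound or vehicle given po (10 mL/kg) 30 min before acidified aspirin (aspirin powder in 0.35 M HCl, 5 mL/kg po). Stomachs excised 5 h after aspirin and graded by ulcer size and number. Percent inhibition versus vehicle, ≥10 rats per group.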

The subject of experiment [7] is Rattus norvegicus. As to the kind of experiment: Evaluated for the duration of cytoprotective effect, in Ethanol-Necrosis model, that causes inhibition of ulceration. Absolute ethanol was administered at 4 hr after dosing. The class given is functional. Also on record: concentration or dose not given beside the values. The gist of the method:
as §1

Experiment [8] has as its system Rattus norvegicus. As to the kind of experiment: Compound was evaluated for the duration of cytoprotective effect, in Ethanol-Necrosis model, that causes inhibition of ulceration. Absolute ethanol was administered at 8 hr after dosing. The format is functional. The gist of the method:
as §1

For experiment [9], the species on record is Rattus norvegicus. As to the kind of experiment: Inhibitory activity In the indomethacin model. The class given is functional. The method in brief: (§3)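 In male Sprague-Dawley rats (120–170 g) fasted 18 h with water ad libitum, oral test compound was given 30 min before indomethacin (20 mg/kg po). Rats killed by cervical dislocation 4 h later; stomachs opened along the greater curvature, rinsed, and lesions graded by size and number. Percent inhibition versus control, ≥10 rats per group.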

The subject of experiment [10] is Rattus norvegicus. The experiment is described as follows: Evaluated for the duration of cytoprotective effect, in Ethanol-Necrosis model, that causes inhibition of ulceration. Absolute ethanol was administered at 8 hr after dosing. The class given is functional. Also on record: concentration or dose not given beside the values. The method in brief:
as §1

Experiment [11] concerns Rattus norvegicus. The experiment is described as follows: Inhibitory activity In the indomethacin model at a dose of 111 mg/kg perorally. The note with it: route oral. The class given is functional. The method in brief: as §3
Experiment [12] deals with Rattus norvegicus. As to the kind of experiment: Inhibitory activity In acidified aspirin model at a dose of 40 mg/kg perorally. The class given is functional. To be noted: route oral. The gist of the method: as §2
For experiment [13], the system named is Rattus norvegicus. The experiment is described as follows: Compound was tested for inhibition against ethanol-induced lesions which was administered after 1 hr of at a oral dosing of 25 mg/kg in pylorus-ligated rat model. The format is functional.
Experiment [14] relates to Rattus norvegicus. The experiment is described as follows: Inhibitory activity In the indomethacin model at a dose of 120 mg/kg perorally. The class given is functional. The note with it: route oral. The method in brief:
as §3

For experiment [15], the system named is Rattus norvegicus. The experiment is described as follows: Inhibitory activity in acidified aspirin model at a dose of 50 mg/kg perorally. The class given is functional. To be noted: route oral. The method in brief:
as §2

Experiment [16] concerns Rattus norvegicus. The experiment is described as follows: Inhibitory activity in the indomethacin model at a dose of 40 mg/kg perorally. The format is functional. The note with it: route oral. The gist of the method:
as §3

In experiment [17] the test system is Rattus norvegicus. As to the kind of experiment: Inhibitory activity In acidified aspirin model at a dose of 16 mg/kg perorally. The class given is functional. To be noted: route oral. The method in brief: as §2
Experiment [18] has as its system Rattus norvegicus. The experiment is described as follows: Compound was tested for inhibition against ethanol-induced lesions which was administered after 1 hr of oral dosing in rat ethanol-necrosis model.

SMILES strings stand for the structures.

As to `CC1(C)OC(/C=C/c2ccncc2)=CC1=O`, the ED50 came out at 4 mg/kg in the experiment on Rattus norvegicus [1] and 20 mg/kg in the experiment filed under Rattus norvegicus [3]. In the experiment on Rattus norvegicus [2], this compound registered an Inhibition of 46%.
In turn, `CC1(C)OC(c2ccc(Br)cc2)=CC1=O` came in with an inhibition in vivo at 25 mg/kg with Rattus norvegicus [4] of 36%.
In the case of `CC1(C)OC(/C=C/c2cnccn2)=CC1=O`, the inhibition in vivo at 10 mg/kg with Rattus norvegicus [5] is 56%.
For `CC1(C)OC(/C=C/c2cc(Cl)cc(Cl)c2)=CC1=O`, the inhibition in vivo at 25 mg/kg with Rattus norvegicus [4] came out at 63%.
For the compound `CC(=O)c1ccc2c(c1)C(=O)C1(CC1)O2` [SPIZOFURONE], the Inhibition in the experiment filed under Rattus norvegicus [6] is listed as 78%; in the experiment with Rattus norvegicus [7], 72%; in the experiment on Rattus norvegicus [2], 44%; in the experiment on Rattus norvegicus [8], 0%; in the experiment listed under Rattus norvegicus [9], 95%. Moreover, the ED50 with Rattus norvegicus [1] turned out to be 10 mg/kg; in the experiment filed under Rattus norvegicus [3], 100 mg/kg.
For the compound `C/C(=C\c1ccccc1)C1=CC(=O)C(C)(C)O1`, the inhibition in vivo at 10 mg/kg in the experiment with Rattus norvegicus [5] worked out at 0%.
In the case of `CC1(C)OC(/C=C/c2cccnc2)=CC1=O`, the 50% effective dose (ED50) amounted to 9 mg/kg with Rattus norvegicus [1] and 40 mg/kg in the experiment filed under Rattus norvegicus [3]. The Inhibition in the experiment on Rattus norvegicus [7] worked out at 43%; in the experiment on Rattus norvegicus [2], 60%; in the experiment with Rattus norvegicus [10], 40%.
`CC1(c2ccccc2)OC(/C=C/c2ccncc2)=CC1=O` (configuration not stated): the ED50 in the experiment with Rattus norvegicus [1] is 6 mg/kg; in the experiment filed under Rattus norvegicus [3], 24 mg/kg. The Inhibition in the experiment with Rattus norvegicus [7] was 31%.
Regarding `CC1(c2ccccc2)OC(/C=C/c2ccsc2)=CC1=O` (configuration not stated), the inhibition in vivo at 10 mg/kg in the experiment on Rattus norvegicus [5] was determined as 0%.
As for `CC1(C)OC(/C=C/c2ccccn2)=CC1=O`, the figures for the ED50 with Rattus norvegicus [1] and in the experiment listed under Rattus norvegicus [3] were 10 mg/kg and 40 mg/kg, respectively. The compound further displayed an inhibition in vivo at 111 mg/kg in the experiment on Rattus norvegicus [11] of 72%. Further, the Inhibition in the experiment on Rattus norvegicus [7] is listed as 67%; in the experiment with Rattus norvegicus [10] it was 76%. Besides, in the experiment on Rattus norvegicus [12], the inhibition in vivo at 40 mg/kg is 77%.
As for `CC1(C)OC(/C=C/c2ccc(F)cc2)=CC1=O`, the median effective dose (ED50) in the experiment on Rattus norvegicus [1] worked out at 11 mg/kg; in the experiment filed under Rattus norvegicus [3] it was 50 mg/kg. Also, the figures for the Inhibition with Rattus norvegicus [7], in the experiment with Rattus norvegicus [2] and with Rattus norvegicus [10] were 61%, 50% and 25%, respectively.
For `Cn1cccc1/C=C/C1=CC(=O)C(C)(C)O1`, in the experiment on Rattus norvegicus [5], the inhibition in vivo at 10 mg/kg is 32%.
In the case of `CC1(c2ccc(F)cc2)OC(/C=C/c2ccsc2)=CC1=O` (configuration not stated), in the experiment with Rattus norvegicus [5], the inhibition in vivo at 10 mg/kg was found to be 22%.
For `CC1(c2ccc(F)cc2)OC(/C=C/c2ccc(C#N)cc2)=CC1=O` (configuration not stated), at 10 mg/kg the inhibition in vivo in the experiment with Rattus norvegicus [5] was 1%.
In the case of `CC1(C)OC(/C=C/c2ccc(F)cc2F)=CC1=O`, the median effective dose (ED50) came to 11 mg/kg with Rattus norvegicus [1] and 100 mg/kg in the experiment listed under Rattus norvegicus [3]. In the experiment on Rattus norvegicus [7], this compound yielded an Inhibition of 42%.
For the compound `CC1(C)OC(/C=C/c2cccs2)=CC1=O`, the inhibition in vivo at 25 mg/kg with Rattus norvegicus [13] was 1%.
For `CC1(c2ccccc2)OC(/C=C/c2ccccn2)=CC1=O` (configuration not stated), the ED50 with Rattus norvegicus [1] is 5 mg/kg; in the experiment filed under Rattus norvegicus [3], 40 mg/kg. The compound further gave an Inhibition in the experiment with Rattus norvegicus [7] of 28%.
`CC1(C)OC(c2ccc(C(F)(F)F)cc2)=CC1=O` yielded an inhibition in vivo at 25 mg/kg in the experiment on Rattus norvegicus [4] of 39%.
In the experiment with Rattus norvegicus [4], `CSc1ccc(/C=C/C2=CC(=O)C(C)(C)O2)cc1` had an inhibition in vivo at 25 mg/kg of 5%.
`CC1(c2ccc(F)cc2)OC(/C=C/c2ccccn2)=CC1=O` (configuration not stated) returned an ED50 in the experiment with Rattus norvegicus [1] of 3.5 mg/kg.
In turn, `CC1(C)OC(/C=C/c2ccc(C#N)cc2)=CC1=O` came in with an inhibition in vivo at 120 mg/kg in the experiment on Rattus norvegicus [14] of 70%. The ED50 in the experiment on Rattus norvegicus [1] was found to be 12 mg/kg; in the experiment filed under Rattus norvegicus [3], 50 mg/kg. Further, the inhibition in vivo at 50 mg/kg in the experiment on Rattus norvegicus [15] was 23%. This compound had an Inhibition in the experiment with Rattus norvegicus [10] of 66%.
The compound `CC1(C)OC(/C=C/c2cccc(C#N)c2)=CC1=O` came in with an inhibition in vivo at 10 mg/kg in the experiment with Rattus norvegicus [5] of 68%.
In the case of `CC1(c2ccccc2)OC(/C=C/c2ccc(C#N)cc2)=CC1=O` (configuration not stated), the inhibition in vivo at 10 mg/kg in the experiment on Rattus norvegicus [5] is 4%.
In the experiment with Rattus norvegicus [1], `CC1(C)OC(/C=C/c2ccccc2)=CC1=O` came in with an ED50 of 17 mg/kg.
Regarding `CC1(C)OC(c2ccccc2)=CC1=O`, in the experiment with Rattus norvegicus [1], the 50% effective dose (ED50) was 19 mg/kg.
`CC1(C)OC(/C=C/c2ccc(Cl)cc2)=CC1=O` returned an Inhibition in the experiment with Rattus norvegicus [7] of 51%. Further, the 50% effect level in the experiment listed under Rattus norvegicus [3] (ED50) was put at a dose of 40 mg/kg.
Take `CC1(C)OC(/C=C/C=C/c2ccc(Cl)cc2)=CC1=O`: testing at 10 mg/kg in the experiment with Rattus norvegicus [5] gave an inhibition in vivo of 33%.
Compound `CC1(C)OC(/C=C/c2ccoc2)=CC1=O` displayed an inhibition in vivo at 10 mg/kg in the experiment on Rattus norvegicus [5] of 32%.
Take `CC1(C)OC(/C=C/c2ccnc3ccccc23)=CC1=O`: the 50% effective dose (ED50) in the experiment on Rattus norvegicus [1] is 2.5 mg/kg.
With `CC1(C)OC(/C=C/c2ccsc2)=CC1=O`, the figures for the ED50 in the experiment with Rattus norvegicus [1] and in the experiment listed under Rattus norvegicus [3] were 4 mg/kg and 16 mg/kg, respectively. This compound also displayed an inhibition in vivo at 40 mg/kg with Rattus norvegicus [16] of 65%. The same compound showed an inhibition in vivo at 16 mg/kg with Rattus norvegicus [17] of 0%. Further, in the experiment with Rattus norvegicus [10], the Inhibition was found to be 62%.
In the case of `CC1(C)OC(/C=C/c2ccc(Cl)c(Cl)c2)=CC1=O`, in the experiment on Rattus norvegicus [4], 25 mg/kg produced 45% inhibition in vivo.
Compound `CC1(C)OC(/C=C/c2ccc(Br)cc2)=CC1=O` had an ED50 in the experiment on Rattus norvegicus [1] of 18 mg/kg.
`COc1ccc(C2=CC(=O)C(C)(C)O2)cc1` returned an Inhibition in the experiment with Rattus norvegicus [18] of 30%.
On the same count and under the same terms, the value for `CC1(C)OC(/C=C/c2ccc(F)c(F)c2)=CC1=O` was 47%.
As for `CC1(C)OC(/C=C/c2ccc(C(F)(F)F)cc2)=CC1=O`, 25 mg/kg produced 30% inhibition in vivo with Rattus norvegicus [4].
Regarding `CC1(C)OC(/C=C/c2ccc(S(C)(=O)=O)cc2)=CC1=O`, the inhibition in vivo at 25 mg/kg in the experiment with Rattus norvegicus [4] was 56%.
As to `CC1(C)OC(/C=C/c2ccc(Cl)cc2Cl)=CC1=O`, the inhibition in vivo at 25 mg/kg with Rattus norvegicus [4] turned out to be 20%.
Regarding `CC1(C)OC(c2ccc(Cl)cc2)=CC1=O`, the inhibition in vivo at 25 mg/kg in the experiment on Rattus norvegicus [4] amounted to 29%.
`CC1(c2ccccc2)OC(/C=C/c2cccnc2)=CC1=O` (configuration not stated) returned an inhibition in vivo at 10 mg/kg in the experiment on Rattus norvegicus [5] of 44%.
Compound `CC1(C)OC(/C=C/c2ccc3ccccc3c2)=CC1=O` registered an inhibition in vivo at 25 mg/kg in the experiment on Rattus norvegicus [4] of 43%.
Consider `CC1(C)OC(/C=C/c2cc3ccccc3s2)=CC1=O`, for which testing at 10 mg/kg in the experiment on Rattus norvegicus [5] gave an inhibition in vivo of 17%.
